Data published in ChEMBL document CHEMBL2016482, “Synthesis and inhibitory effect of piperine derivates on monoamine oxidase” (Bioorg Med Chem Lett, 2012).

What was measured:
[1] = target: T1, Amine oxidase [flavin-containing] B (Rattus norvegicus, UniProt P19643); assay: Inhibition of MAO-B in Sprague-Dawley rat brain homogenate using kynuramine as substrate preincubated for 10 mins measured by fluorimetric assay; format: tissue-based
T1 sequence (P19643 whole entry): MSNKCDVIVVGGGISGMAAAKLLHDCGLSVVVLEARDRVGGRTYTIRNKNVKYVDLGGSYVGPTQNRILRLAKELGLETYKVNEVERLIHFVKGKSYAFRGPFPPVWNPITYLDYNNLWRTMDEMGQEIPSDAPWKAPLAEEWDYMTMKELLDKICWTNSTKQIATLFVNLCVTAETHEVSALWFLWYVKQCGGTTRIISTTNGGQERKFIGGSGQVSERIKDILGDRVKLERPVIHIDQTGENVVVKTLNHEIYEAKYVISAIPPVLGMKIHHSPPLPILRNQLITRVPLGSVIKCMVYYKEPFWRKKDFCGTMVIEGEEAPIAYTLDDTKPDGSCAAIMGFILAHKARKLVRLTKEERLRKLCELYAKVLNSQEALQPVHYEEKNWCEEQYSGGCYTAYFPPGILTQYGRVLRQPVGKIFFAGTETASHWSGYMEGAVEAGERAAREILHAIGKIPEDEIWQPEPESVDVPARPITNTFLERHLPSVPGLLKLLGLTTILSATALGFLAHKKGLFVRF
Method in brief: (§1)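 Rat brain homogenate was the enzyme source, with protein measured by Bradford against a BSA standard. Fluorometric MAO assay used kynuramine substrate in the presence of isoform-specific inhibitors. Test inhibitor was preincubated with homogenate for 10 min. IC50 came from plots of % residual activity relative to enzyme treated identically without inhibitor.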

[2] = target: T2, Amine oxidase [flavin-containing] A (Rattus norvegicus, UniProt P21396); assay: Inhibition of MAO-A in Sprague-Dawley rat brain homogenate using kynuramine as substrate preincubated for 10 mins measured by fluorimetric assay; format: tissue-based; method in brief: as §1
T2 sequence (P21396 whole entry): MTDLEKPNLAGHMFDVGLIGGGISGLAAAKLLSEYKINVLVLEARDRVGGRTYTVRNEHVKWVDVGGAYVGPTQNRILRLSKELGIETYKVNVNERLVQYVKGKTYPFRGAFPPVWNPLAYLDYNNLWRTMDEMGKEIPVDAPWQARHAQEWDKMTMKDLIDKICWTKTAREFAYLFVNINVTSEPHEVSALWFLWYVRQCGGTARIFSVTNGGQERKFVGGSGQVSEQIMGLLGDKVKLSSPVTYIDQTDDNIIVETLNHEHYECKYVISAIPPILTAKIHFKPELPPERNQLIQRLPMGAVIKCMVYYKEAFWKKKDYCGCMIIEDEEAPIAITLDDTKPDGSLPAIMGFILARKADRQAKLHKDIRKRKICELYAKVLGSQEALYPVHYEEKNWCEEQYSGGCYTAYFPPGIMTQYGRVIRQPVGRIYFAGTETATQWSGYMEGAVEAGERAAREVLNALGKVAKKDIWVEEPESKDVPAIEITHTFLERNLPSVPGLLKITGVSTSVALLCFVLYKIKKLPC

Rattus norvegicus = species on record: Rattus norvegicus; assay: Selectivity ratio of IC50 for Sprague-Dawley rat MAO-A to IC50 for Sprague-Dawley rat MAO-B
[3] = target: T1, Amine oxidase [flavin-containing] B; assay: Competitive inhibition of MAO-B in Sprague-Dawley rat brain homogenate by Lineweaver-Burk plot analysis; format: tissue-based
Method in brief: (§2)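 Kinetic mode of the same homogenate kynuramine fluorometric assay. Reciprocal MAO activity was plotted against reciprocal kynuramine concentration (Lineweaver–Burk), each at three inhibitor levels including zero, run separately for MAO-A and MAO-B.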

[4] = target: T2, Amine oxidase [flavin-containing] A; assay: Competitive inhibition of MAO-A in Sprague-Dawley rat brain homogenate by Lineweaver-Burk plot analysis; format: tissue-based; method in brief: as §2

Row | Compound | IC50 [1] [nM] | IC50 [2] [µM] | Ratio IC50 (Rattus norvegicus) | inhibition (INH) [3] | inhibition (INH) [4]
1 | O=C(CCCCc1ccc2c(c1)OCO2)N1CCCCC1 [TETRAHYDROPIPERINE] | 1970 | > 100 | – | – | –
2 | CCN(CC)C(=O)/C=C/C=C/c1ccc2c(c1)OCO2 | 78 | 3.82 | 49 | – | –
3 | CCCNC(=O)CCCCc1ccc2c(c1)OCO2 | > 100000 | > 100 | – | – | –
4 | CCN(CC)C(=O)CCCCc1ccc2c(c1)OCO2 | 1750 | 5.21 | 2.98 | – | –
5 | CC(=O)Oc1ccc(/C=C/C=C/C(=O)N2CCCCC2)cc1OC(C)=O | 750 | 1.28 | 1.71 | – | –
6 | CCOC(=O)CCCCc1ccc2c(c1)OCO2 | 1230 | 5.57 | 4.53 | – | –
7 | CCCCNC(=O)/C=C/C=C/c1ccc2c(c1)OCO2 | 330 | > 100 | – | – | –
8 | CCCCNC(=O)CCCCc1ccc2c(c1)OCO2 | 3500 | 16.1 | 4.59 | – | –
9 | O=C(O)/C=C/C=C/c1ccc2c(c1)OCO2 [PIPERIC ACID] | 13600 | 18.3 | 1.35 | – | –
10 | COC(=O)/C=C/C=C/c1ccc2c(c1)OCO2 [METHYL PIPERATE] | 230 | 2.74 | 11.9 | – | –
11 | O=C(C1C=CC(c2ccc3c(c2)OCO3)C(/C=C/c2ccc3c(c2)OCO3)C1C(=O)N1CCCCC1)N1CCCCC1 (stereo not drawn) | > 100000 | > 100 | – | – | –
12 | CN1CCN(C(=O)CCCCc2ccc3c(c2)OCO3)CC1 | > 100000 | > 100 | – | – | –
13 | O=C(/C=C/C=C/c1ccc2c(c1)OCO2)N1CCCCC1 [PIPERINE] | 260 | 0.404 | 1.55 | – | –
14 | CN1CCN(C(=O)/C=C/C=C/c2ccc3c(c2)OCO3)CC1 | 960 | 2.04 | 2.12 | – | –
15 | COC(=O)CCCCc1ccc2c(c1)OCO2 | 1800 | 3.17 | 1.76 | – | –
16 | CCOC(=O)/C=C/C=C/c1ccc2c(c1)OCO2 | 330 | 7.55 | 22.8 | – | –
17 | O=C(/C=C/C=C/c1ccc(O)c(O)c1)N1CCCCC1 | 1570 | 0.8 | 0.51 | – | –
18 | C(/C=C/c1ccc2c(c1)OCO2)=C\CN1CCCCC1 | > 100000 | > 100 | – | – | –
19 | CCCNC(=O)/C=C/C=C/c1ccc2c(c1)OCO2 | 45 | 3.66 | 81.5 | Active | Active
